From ChEMBL document CHEMBL5647683 (Oncogene, 2008) come the findings set out here.

As a reminder, the T/C is the result in the treated group divided by that in the control group, in per cent. As usually defined, the Cmax is the peak of the concentration-time curve. One may read the AUC as concentration integrated over time. Low values mean low exposure, high ones high exposure.

For data set [1], the target named is RAC-alpha serine/threonine-protein kinase (Homo sapiens) (UniProt P31749). Put plainly: Inhibition of PKBalpha (unknown origin) assessed as remaining activity relative to control; values are per cent of control.
The target in data set [2] is Ribosomal protein S6 kinase alpha-5 (Homo sapiens) (UniProt O75582). The data set can be described thus: Inhibition of MSK1 (unknown origin) assessed as remaining activity relative to control; values are per cent of control.
For data set [3], the target named is Mitogen-activated protein kinase 11 (Homo sapiens) (UniProt Q15759). The data set can be described thus: Inhibition of SAPK2b (unknown origin) assessed as remaining activity relative to control; values are per cent of control.
Data set [4] addresses Dual specificity mitogen-activated protein kinase kinase 1 (Homo sapiens) (UniProt Q02750). Put plainly: Inhibition of MKK1 (unknown origin) assessed as remaining activity relative to control; values are per cent of control.
Data set [5] has as its system Mus musculus. Put plainly: Antitumor activity against EGFR L858R/T790M mutant driven lung cancer mouse model assessed as increase in tissue space at 20 mg/kg, po administered daily for 2 weeks by IHC staining based analysis. The data set is classed as functional, organism-based.
The test system of a further data set is A-431. The data set can be described thus: Antitumor activity against human A-431 cells xenografted athymic NMRI-nu/nu female mouse as reduction in tumor volume at 20 mg/kg, po administered daily for 25 days relative to control. The note with it: time 25 day. The data set is classed as functional. The gist of the method:
(§1)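 Female athymic NMRI-nu/nu mice (5–6 weeks, 21–31 g) given 1–5×10⁶ cells into the right flank; MDA-MB-453 tumors started from fresh 2×2×2 mm fragments. At 40–130 mm³, tumors were randomized to weight-based daily oral gavage (10 ml/kg; 1.8% HP-β-CD, 5% acetic acid (10%), 0.5% Natrosol) or vehicle. Caliper measurement 3×/week, volume π/6×L×W². Expressed as cumulative treated/control volume ratio; one-way ANOVA with Dunnett's test.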
(A xenograft is tissue or cells of one species grown in another, often human tumour cells in immunodeficient mice.)

Data set [6] addresses Tyrosine-protein kinase CSK (Homo sapiens) (UniProt P41240). The data set can be described thus: Inhibition of CSK (unknown origin) assessed as remaining activity relative to control; values are per cent of control.
In data set [7] the test system is NIH3T3. The data set can be described thus: Inhibition of colony formation in EGFR mutant L858R expressing mouse NIH3T3 cells assessed as number of colonies at 1 to 10000 nM incubated for 2 week by soft agar assay. Type of data set: functional, cell-based. Particulars: dose 1-10000 nM, time 2.0 weeks. The gist of the method:
(§2)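 NIH-3T3 cells expressing wild-type or mutant EGFR suspended in top agar (DMEM, 10% calf serum, 0.4% agar) over 0.5% agar bottom layer; drug added to top layer; wild-type cells supplemented with 100 ng/ml EGF. Triplicate plating, 2-week incubation; colonies counted from 10 fields photographed at ×4; values normalized to untreated.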

Data set [8] deals with Mitogen-activated protein kinase 1 (Homo sapiens) (UniProt P28482). Put plainly: Inhibition of ERK2 (unknown origin) assessed as remaining activity relative to control; values are per cent of control.
A further data set relates to NCI-N87. The data set can be described thus: Antitumor activity against human NCI-N87 cells xenografted athymic NMRI-nu/nu female mouse as reduction in tumor volume at 20 mg/kg, po administered daily for 25 days relative to control. Type of data set: functional. The note with it: time 25 day. An outline of the steps:
as §1

For the next data set, the system named is SK-OV-3. Put plainly: Antitumor activity against human SK-OV-3 cells xenografted athymic NMRI-nu/nu female mouse as reduction in tumor volume at 20 mg/kg, po administered daily for 25 days relative to control. The data set is classed as functional. The note with it: time 25 day. An outline of the steps:
as §1

A further data set has as its system NCI-H1975. The data set can be described thus: Antitumor activity against EGFR L858R/T790M mutant expressing in human NCI-H1975 cells xenografted athymic NMRI-nu/nu female mouse as reduction in tumor volume at 20 mg/kg, po administered daily for 25 days relative to control. The data set is classed as functional. Particulars: time 25 day. An outline of the steps: as §1

In data set [9] the test system is Mus musculus. The data set can be described thus: Antitumor activity against EGFR L858R/T790M mutant driven lung cancer mouse model assessed as […] at 20 mg/kg, po administered daily for 1 week in the presence of rapamycin by MRI analysis. Type of data set: functional, organism-based. The note with it: time 1.0 weeks. The gist of the method:
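Bitransgenic L858R/T790M EGFR lung tumor mice on continuous doxycycline received oral gavage at 20 mg/kg/day (0.5% methylcellulose–0.4% Tween 80) plus intraperitoneal rapamycin at 2 mg/kg/day (ethanol stock diluted in 5% PEG400/5% Tween 80) for 1 week. Six mice; MRI before and after treatment; regression as mean ± s.d., Student's t-test.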

Data set [10] addresses Mitogen-activated protein kinase 13 (Homo sapiens) (UniProt O15264). Put plainly: Inhibition of SAPK4 (unknown origin) assessed as remaining activity relative to control; values are per cent of control.
Data set [11] deals with NIH3T3. The data set can be described thus: Inhibition of colony formation in EGFR exon 20 insertion mutant D770-771insNPG expressing mouse NIH3T3 cells assessed as number of colonies at 1 to 10000 nM incubated for 2 week by soft agar assay. Type of data set: functional, cell-based. The note with it: dose 1-10000 nM, time 2.0 weeks. The gist of the method:
as §2

The test system of data set [12] is Mus musculus. Put plainly: Antitumor activity against EGFR L858R/T790M mutant driven lung cancer mouse model assessed as reduction in HER3 phosphorylation at 20 mg/kg, po measured after 48 hrs by immunohistochemical staining. The data set is classed as functional, organism-based. An outline of the steps:
(§3)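 Doxycycline-maintained L858R/T790M EGFR bitransgenic mice, three per group, received 20 mg/kg by gavage, alone or with 2 mg/kg intraperitoneal rapamycin, three times at 24 h intervals. Mice were killed 1 h after the last dose, about 48 h from the start. Lung sections immunostained for phosphorylated receptors; littermates served as controls.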

The subject of data set [13] is Mus musculus. Put plainly: Antitumor activity against EGFR L858R/T790M mutant driven lung cancer mouse model assessed as increase in fibrosis inside tumor nodules at 20 mg/kg, po administered daily for 2 weeks by IHC staining based analysis. The data set is classed as functional, organism-based.
In data set [14] the test system is Mus musculus. The data set can be described thus: In vivo inhibition of HER2 phosphorylation in EGFR L858R/T790M mutant driven lung cancer mouse model at 20 mg/kg, po measured after 48 hrs by immunohistochemical staining. Type of data set: functional, organism-based. The gist of the method:
as §3

Data set [15] is described as follows: Cmax in human NCI-N87 cells xenografted athymic NMRI-nu/nu female mouse at 20 mg/kg, po administered daily for 25 days by LC-MS-MS method. Type of data set: ADME, organism-based. Particulars: in vivo, time 25 day.
Data set [16] in a line: AUC(0-24hrs) in human NCI-N87 cells xenografted athymic NMRI-nu/nu female mouse at 20 mg/kg, po administered daily for 25 days by LC-MS-MS method. The data set is classed as ADME, organism-based. Particulars: in vivo, time 25 day.
Data set [17] deals with Casein kinase 2 (Homo sapiens) (UniProt P67870+P68400+P19784+Q8NEV1). The data set can be described thus: Inhibition of CK2 (unknown origin) assessed as remaining activity relative to control; values are per cent of control.
Data set [18] deals with NIH3T3. The data set can be described thus: Inhibition of colony formation in EGFR mutant R108K expressing mouse NIH3T3 cells assessed as number of colonies at 1 to 10000 nM incubated for 2 week by soft agar assay. Type of data set: functional, cell-based. Particulars: dose 1-10000 nM, time 2.0 weeks. An outline of the steps: as §2

Calls of active or inactive are those of the source. The calls are words filed in the database; no cut-off is given here.

RAC-alpha serine/threonine-protein kinase (Homo sapiens), sequence (P31749 whole entry): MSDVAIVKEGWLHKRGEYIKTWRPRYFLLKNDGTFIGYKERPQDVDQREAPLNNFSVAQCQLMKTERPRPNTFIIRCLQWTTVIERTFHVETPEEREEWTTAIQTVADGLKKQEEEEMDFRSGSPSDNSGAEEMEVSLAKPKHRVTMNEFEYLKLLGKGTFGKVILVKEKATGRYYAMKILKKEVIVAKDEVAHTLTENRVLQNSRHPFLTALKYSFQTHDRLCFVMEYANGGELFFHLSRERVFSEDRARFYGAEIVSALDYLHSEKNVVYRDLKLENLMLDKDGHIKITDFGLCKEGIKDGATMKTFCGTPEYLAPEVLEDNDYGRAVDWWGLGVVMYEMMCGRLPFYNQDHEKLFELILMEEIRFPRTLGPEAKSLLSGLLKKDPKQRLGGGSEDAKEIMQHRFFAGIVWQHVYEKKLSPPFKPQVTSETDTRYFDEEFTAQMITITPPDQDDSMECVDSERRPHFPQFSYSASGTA
Mitogen-activated protein kinase 13 (Homo sapiens), sequence (O15264 whole entry): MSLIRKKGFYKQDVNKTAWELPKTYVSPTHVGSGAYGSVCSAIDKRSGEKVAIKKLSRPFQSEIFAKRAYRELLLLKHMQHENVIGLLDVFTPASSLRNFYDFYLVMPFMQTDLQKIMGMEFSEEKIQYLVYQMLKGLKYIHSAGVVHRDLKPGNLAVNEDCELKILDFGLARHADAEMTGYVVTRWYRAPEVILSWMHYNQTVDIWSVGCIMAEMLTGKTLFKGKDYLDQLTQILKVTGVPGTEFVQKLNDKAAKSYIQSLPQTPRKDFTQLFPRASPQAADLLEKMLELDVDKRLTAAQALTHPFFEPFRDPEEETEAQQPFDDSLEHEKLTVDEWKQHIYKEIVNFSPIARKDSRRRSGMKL
Dual specificity mitogen-activated protein kinase kinase 1 (Homo sapiens), sequence (Q02750 whole entry): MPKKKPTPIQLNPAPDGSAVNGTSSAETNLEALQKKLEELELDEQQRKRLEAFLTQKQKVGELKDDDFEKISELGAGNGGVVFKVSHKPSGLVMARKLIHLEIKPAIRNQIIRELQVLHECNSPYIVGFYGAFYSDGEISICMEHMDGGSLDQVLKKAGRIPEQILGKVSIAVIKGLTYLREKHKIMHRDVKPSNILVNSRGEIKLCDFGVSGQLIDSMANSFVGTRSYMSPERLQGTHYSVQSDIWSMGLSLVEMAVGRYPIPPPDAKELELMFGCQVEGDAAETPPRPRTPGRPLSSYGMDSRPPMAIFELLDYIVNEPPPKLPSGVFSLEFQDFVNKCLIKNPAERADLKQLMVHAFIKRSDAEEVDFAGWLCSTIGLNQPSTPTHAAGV
Ribosomal protein S6 kinase alpha-5 (Homo sapiens), sequence (O75582 whole entry, looked up): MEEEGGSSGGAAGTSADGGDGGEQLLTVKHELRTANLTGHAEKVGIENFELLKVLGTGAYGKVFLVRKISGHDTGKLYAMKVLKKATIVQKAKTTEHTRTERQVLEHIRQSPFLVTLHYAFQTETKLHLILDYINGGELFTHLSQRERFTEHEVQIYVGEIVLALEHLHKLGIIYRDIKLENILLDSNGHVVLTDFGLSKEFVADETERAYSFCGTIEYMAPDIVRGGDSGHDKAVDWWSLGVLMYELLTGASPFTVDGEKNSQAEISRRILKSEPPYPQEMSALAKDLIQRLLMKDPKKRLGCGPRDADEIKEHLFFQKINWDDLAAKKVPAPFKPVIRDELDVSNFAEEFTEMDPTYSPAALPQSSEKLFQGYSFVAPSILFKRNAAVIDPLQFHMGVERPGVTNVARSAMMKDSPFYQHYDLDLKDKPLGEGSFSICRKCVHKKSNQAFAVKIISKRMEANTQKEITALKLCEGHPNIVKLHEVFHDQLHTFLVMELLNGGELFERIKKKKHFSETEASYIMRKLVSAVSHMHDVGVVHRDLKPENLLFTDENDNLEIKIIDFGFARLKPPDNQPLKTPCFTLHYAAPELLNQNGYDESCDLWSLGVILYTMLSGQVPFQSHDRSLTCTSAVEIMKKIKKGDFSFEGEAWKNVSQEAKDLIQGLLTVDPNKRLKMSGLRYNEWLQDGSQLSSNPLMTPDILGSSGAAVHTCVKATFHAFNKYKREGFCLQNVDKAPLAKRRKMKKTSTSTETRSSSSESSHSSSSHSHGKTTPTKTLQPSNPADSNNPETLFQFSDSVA
Tyrosine-protein kinase CSK (Homo sapiens), sequence (P41240 2-450 limits assumed): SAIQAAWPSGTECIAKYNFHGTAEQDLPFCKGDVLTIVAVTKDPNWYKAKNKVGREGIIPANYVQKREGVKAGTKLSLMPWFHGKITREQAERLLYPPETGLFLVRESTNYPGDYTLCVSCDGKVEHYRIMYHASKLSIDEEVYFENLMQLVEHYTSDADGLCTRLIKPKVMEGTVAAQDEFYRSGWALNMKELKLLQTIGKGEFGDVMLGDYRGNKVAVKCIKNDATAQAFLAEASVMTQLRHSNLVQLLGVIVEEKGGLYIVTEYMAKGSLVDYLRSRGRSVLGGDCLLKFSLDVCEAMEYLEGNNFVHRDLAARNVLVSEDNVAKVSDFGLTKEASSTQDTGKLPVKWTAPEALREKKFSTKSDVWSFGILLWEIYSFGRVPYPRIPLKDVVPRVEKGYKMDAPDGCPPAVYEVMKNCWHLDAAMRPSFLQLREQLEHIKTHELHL
Mitogen-activated protein kinase 11 (Homo sapiens), sequence (Q15759 whole entry): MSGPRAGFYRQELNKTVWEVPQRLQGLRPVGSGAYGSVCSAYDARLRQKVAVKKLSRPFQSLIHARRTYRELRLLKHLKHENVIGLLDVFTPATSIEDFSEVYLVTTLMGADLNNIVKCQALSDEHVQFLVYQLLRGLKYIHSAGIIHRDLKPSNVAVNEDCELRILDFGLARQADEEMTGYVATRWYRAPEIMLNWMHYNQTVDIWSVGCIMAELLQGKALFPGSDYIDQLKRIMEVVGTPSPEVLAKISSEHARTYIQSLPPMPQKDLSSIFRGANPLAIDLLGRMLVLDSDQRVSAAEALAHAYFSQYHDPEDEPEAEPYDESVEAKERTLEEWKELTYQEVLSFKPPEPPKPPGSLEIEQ
Mitogen-activated protein kinase 1 (Homo sapiens), sequence (P28482 whole entry): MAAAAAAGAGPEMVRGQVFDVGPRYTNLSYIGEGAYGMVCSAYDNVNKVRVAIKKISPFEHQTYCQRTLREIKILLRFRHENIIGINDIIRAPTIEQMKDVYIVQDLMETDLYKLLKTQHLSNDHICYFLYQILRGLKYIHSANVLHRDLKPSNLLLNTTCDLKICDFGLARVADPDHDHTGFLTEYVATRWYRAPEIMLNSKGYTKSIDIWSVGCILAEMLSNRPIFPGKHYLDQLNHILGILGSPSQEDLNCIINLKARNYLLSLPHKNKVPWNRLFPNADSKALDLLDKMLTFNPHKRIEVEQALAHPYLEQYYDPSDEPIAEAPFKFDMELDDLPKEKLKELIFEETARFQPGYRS

Turning to `CN(C)C/C=C/C(=O)Nc1cc2c(Nc3ccc(F)c(Cl)c3)ncnc2cc1O[C@H]1CCOC1` [AFATINIB], the residual activity in data set [1] worked out at 70%; in data set [2] it was 91%; in data set [3], 56%; in [4], 86%; in data set [6], 46%; in data set [8] it was 88%. Also, the results for the residual activity in [10] and in data set [17] were 97% and 100%, respectively. In addition, the outcome with Mus musculus [5], in the data set with Mus musculus [9], in the data set on Mus musculus [12], with Mus musculus [13] and in the data set with Mus musculus [14] was Active. Moreover, the T/C in the data set on A-431 is 2%; with NCI-N87, 4%; with SK-OV-3 it was 3%; with NCI-H1975, 12%. Moreover, the inhibition result in the data set with NIH3T3 [7], in the data set with NIH3T3 [11] and in the data set with NIH3T3 [18] was “Active” each time. Also, the peak level in data set [15] (Cmax) was 80 nM. This compound yielded an AUC at 600 h in data set [16] of 1.07 µM·h.
